What was measured:
Type in all cases: cell-based
TLR1/2 [1] = target: T1, TLR1/2 (Homo sapiens, UniProt O60603+Q15399); assay: Ramos Blue reporter B cell line, Pam3CSK4 stimulation; settings: Ramos cells; up to 10 μM; n = 4, data not shown
Method in brief: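 Ramos Blue B reporter cells were pre-treated 30 min at 37°C, 5% CO2 with increasing concentrations of test compound or 0.25% v/v DMSO. They were then stimulated with the respective agonist, and reporter activity was read.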

TLR8 [2] = target: T2, TLR8 (Homo sapiens, UniProt Q9NR97); assay: HEK293-NFkB-luciferase reporter cells transfected with TLR8, R848 stimulation
T2 sequence (Q9NR97 27-1041): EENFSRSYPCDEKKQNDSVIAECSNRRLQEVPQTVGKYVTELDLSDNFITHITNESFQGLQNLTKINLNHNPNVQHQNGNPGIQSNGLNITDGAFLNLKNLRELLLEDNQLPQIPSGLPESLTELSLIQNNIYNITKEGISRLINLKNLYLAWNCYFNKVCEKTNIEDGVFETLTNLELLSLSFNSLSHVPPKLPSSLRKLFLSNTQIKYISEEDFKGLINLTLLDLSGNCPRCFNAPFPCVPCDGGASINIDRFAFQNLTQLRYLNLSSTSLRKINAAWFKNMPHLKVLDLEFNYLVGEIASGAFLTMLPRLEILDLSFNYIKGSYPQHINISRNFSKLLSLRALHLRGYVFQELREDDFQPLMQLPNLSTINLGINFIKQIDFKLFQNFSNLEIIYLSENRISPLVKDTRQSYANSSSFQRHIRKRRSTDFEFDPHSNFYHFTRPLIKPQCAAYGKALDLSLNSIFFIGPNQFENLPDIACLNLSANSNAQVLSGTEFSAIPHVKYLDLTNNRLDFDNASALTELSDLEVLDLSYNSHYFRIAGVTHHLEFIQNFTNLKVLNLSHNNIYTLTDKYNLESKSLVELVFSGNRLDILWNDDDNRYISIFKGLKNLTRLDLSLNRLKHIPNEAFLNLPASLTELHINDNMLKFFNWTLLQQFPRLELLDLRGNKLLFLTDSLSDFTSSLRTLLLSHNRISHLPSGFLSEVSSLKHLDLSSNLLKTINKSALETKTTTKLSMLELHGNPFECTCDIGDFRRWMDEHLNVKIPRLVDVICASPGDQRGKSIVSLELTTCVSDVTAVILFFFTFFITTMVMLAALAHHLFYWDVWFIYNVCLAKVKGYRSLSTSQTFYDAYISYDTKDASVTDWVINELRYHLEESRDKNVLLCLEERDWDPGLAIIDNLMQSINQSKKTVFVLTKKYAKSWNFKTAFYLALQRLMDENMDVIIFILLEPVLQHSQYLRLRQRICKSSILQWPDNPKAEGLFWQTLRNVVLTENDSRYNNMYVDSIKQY
Method in brief: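 HEK293-NFkB-luciferase cells stably expressing HA-tagged human TLR7 or TLR8 were pre-treated 60 min at 37°C, 5% CO2 with increasing concentrations of test compound or 0.25% v/v DMSO. They were then stimulated 6 h with R848: 0.3 μM for TLR7, 4 μM for TLR8. Luciferase activity […] was read by Bright-Glo luminescence.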

TLR9 = target: T3, TLR9 (Homo sapiens, UniProt Q9NR96); assay: Human PBMC assay, ODN2216-induced IFN-α
T3 sequence (Q9NR96 26-1032): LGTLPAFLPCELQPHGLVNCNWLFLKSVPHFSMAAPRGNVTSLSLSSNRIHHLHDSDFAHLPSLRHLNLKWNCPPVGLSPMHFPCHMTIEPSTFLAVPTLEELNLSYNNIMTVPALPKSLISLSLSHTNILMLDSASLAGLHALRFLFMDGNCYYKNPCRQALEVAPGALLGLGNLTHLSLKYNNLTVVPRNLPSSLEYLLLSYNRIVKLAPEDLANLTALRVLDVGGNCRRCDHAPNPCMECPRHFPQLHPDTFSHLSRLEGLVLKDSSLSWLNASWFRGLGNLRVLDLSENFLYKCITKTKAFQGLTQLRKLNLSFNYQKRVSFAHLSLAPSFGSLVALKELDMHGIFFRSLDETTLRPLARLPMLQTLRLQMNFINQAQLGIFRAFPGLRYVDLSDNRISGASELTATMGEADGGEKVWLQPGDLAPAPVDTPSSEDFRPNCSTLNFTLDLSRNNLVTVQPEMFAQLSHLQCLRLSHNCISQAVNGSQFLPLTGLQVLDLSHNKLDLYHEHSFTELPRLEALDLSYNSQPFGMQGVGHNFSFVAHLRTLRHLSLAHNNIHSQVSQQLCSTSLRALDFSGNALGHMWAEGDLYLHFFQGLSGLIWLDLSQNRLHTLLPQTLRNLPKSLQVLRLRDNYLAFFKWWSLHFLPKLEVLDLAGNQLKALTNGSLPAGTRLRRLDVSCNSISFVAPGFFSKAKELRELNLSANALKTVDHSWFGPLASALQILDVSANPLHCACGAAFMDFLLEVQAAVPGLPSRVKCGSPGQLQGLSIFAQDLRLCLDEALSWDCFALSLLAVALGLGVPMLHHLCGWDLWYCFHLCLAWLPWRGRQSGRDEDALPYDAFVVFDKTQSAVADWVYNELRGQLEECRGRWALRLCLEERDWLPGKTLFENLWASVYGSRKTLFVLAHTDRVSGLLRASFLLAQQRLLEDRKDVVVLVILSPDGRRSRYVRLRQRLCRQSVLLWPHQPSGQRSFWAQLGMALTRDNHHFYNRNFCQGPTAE
Method in brief: (§1)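 Human PBMCs were pre-incubated 30 min with test compound, then stimulated with the respective TLR or IL-1R agonist at doses from earlier work. Cytokines in supernatants were quantified by immunoassay. Viability across the dose range was checked by CellTiter-Glo.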

TLR4 = TLR4 (Homo sapiens, UniProt O00206); assay: Human PBMC cytokine secretion, TLR4 agonist; settings: human PBMCs; up to 10 μM; n = 5 donors
TLR4, sequence (O00206 24-839): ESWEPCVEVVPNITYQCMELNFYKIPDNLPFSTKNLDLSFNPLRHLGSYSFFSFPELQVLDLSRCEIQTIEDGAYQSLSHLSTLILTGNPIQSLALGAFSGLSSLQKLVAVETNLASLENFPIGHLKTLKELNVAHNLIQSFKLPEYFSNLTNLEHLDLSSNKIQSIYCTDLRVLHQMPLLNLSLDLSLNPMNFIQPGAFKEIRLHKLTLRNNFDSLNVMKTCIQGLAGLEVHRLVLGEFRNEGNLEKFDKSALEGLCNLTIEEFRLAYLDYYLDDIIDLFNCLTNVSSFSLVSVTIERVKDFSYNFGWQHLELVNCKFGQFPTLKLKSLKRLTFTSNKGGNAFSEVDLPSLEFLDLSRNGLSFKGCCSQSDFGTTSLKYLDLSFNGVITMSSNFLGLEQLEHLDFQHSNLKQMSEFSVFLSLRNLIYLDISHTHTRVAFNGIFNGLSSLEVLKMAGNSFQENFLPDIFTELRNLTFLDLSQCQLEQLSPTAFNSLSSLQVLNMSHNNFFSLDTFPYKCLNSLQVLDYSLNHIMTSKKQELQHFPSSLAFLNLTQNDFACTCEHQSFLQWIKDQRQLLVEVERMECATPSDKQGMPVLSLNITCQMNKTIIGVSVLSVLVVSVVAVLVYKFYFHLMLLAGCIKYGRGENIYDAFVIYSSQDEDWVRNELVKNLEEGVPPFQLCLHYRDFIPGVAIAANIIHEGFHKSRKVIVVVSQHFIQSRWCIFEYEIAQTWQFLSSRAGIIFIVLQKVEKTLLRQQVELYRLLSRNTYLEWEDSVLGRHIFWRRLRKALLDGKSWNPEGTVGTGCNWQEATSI
TLR4, sequence (Q9Y6Y9 19-160 partner): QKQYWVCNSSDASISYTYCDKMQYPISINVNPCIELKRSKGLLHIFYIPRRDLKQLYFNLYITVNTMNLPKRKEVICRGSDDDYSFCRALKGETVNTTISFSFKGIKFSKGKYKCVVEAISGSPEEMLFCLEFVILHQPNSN
Method in brief: as §1

TLR1/2 [3] = target: T1, TLR1/2; assay: Human PBMC cytokine secretion, TLR1/2 agonist; settings: human PBMCs; up to 10 μM; n = 5 donors, data not shown
Method in brief: as §1

TLR8 [4] = target: T2, TLR8; assay: Human whole blood assay, ssRNA-TNF
Method in brief: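 Fresh human blood or 129/Sv mouse blood was taken into citrate and diluted 1:1 with RPMI1640. It was pre-incubated 30 min at 37°C, 5% CO2 with increasing concentrations of test compound or 0.25% v/v DMSO (final). Blood was then stimulated with TLR agonists at doses from earlier work, or with R848 (3 μM), and cytokines were quantified. Viability was checked by ATPlite luminescence.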

TLR7/8 = TLR7/8 (Homo sapiens, UniProt Q9NR97); assay: Human neutrophil ROS production, R848 stimulation

T1 sequence (Q15399 25-786): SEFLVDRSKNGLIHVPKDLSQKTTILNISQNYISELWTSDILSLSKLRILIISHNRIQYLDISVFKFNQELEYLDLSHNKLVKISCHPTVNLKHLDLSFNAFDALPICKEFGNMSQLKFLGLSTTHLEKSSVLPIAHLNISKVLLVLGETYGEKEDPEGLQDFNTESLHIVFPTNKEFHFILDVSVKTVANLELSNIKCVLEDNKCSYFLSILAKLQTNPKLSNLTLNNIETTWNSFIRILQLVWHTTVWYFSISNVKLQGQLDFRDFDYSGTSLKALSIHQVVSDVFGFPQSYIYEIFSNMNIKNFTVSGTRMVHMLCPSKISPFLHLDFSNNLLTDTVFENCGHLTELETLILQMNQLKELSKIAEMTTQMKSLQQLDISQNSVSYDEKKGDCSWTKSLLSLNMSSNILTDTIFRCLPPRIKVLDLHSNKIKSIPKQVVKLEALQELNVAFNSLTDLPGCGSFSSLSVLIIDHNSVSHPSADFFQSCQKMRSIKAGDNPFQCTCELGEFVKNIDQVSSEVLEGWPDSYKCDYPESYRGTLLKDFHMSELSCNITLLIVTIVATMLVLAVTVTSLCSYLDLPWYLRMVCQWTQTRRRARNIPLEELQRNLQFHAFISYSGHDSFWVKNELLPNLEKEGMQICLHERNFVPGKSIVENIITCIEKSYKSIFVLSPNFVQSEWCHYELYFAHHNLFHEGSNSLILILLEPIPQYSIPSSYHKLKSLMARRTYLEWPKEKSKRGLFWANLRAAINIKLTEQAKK
T1 sequence (O60603 21-784): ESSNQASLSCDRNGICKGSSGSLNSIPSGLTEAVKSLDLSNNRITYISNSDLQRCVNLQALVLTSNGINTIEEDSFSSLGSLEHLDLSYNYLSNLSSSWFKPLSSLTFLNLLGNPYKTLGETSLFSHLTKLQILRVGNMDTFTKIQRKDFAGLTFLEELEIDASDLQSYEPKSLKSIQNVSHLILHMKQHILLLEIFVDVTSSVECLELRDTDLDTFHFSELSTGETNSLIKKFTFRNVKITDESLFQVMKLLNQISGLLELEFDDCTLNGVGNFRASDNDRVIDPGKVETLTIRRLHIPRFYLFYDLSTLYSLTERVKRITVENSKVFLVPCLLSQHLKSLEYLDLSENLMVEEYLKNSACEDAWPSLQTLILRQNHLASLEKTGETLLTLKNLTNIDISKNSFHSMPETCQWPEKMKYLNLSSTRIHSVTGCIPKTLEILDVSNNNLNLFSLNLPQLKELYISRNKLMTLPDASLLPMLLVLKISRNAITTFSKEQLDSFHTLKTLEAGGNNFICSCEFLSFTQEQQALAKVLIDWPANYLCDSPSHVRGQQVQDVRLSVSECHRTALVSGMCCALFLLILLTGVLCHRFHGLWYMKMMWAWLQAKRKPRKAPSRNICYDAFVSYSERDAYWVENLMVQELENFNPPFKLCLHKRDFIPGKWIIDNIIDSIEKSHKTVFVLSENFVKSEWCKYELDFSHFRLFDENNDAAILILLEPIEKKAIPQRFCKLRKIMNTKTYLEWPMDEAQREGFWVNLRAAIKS

Compound: Cc1cc(N2CCc3c(c(C)nn3CC34CCC(NC(=O)[C@@H]5COCCN5)(CC3)CC4)C2)c2cnn(C)c2n1 [MHV370, (S)-N-(4-((5-(1,6-dimethyl-1H-pyrazolo[3,4-b]pyridin-4-yl)-3-methyl-4,5,6,7-tetrahydro-1H-pyrazolo[4,3-c]pyridin-1-yl)methyl)bicyclo[2.2.2]octan-1-yl)morpholine-3-carboxamide]
- interference with TLR1/2-driven activity (TLR1/2 [1]): did not interfere
- IC50 (TLR8 [2]): 4.5 ± 1.1 nM
- IC50 (TLR9): 1300 nM
- interference with cytokine secretion, TLR4 agonist (TLR4): did not significantly interfere
- interference with cytokine secretion, TLR1/2 agonist (TLR1/2 [3]): did not significantly interfere
- IC50 (TLR8 [4]): 31 ± 4.4 nM
- IC50 (TLR7/8): 3.8 ± 0.8 nM
